Source: ChEMBL document CHEMBL3817843, “Understanding Oxadiazolothiazinone Biological Properties: Negative Inotropic Activity versus Cytochrome P450-Mediated Metabolism” (J Med Chem, 2016)
pEC50, pIC50: −log10 of the molar value.

Experiments:
Cytochrome P450 3A4 [1] = biological target: T1, Cytochrome P450 3A4 (Homo sapiens, UniProt P08684); experiment: Inhibition of CYP3A4 in human liver microsomes using midazolam as substrate after 4 mins by LC-MS analysis
Left cardiac atrium [2] = experiment: Negative inotropic activity in potassium depolarized guinea pig left atrium assessed as reduction in developed tension at 5 uM after 30 mins; format: functional, Cavia porcellus; set-up: scale not given: the % may be the effect or the level left
Left cardiac atrium [3] = experiment: Negative inotropic activity in potassium depolarized guinea pig left atrium assessed as reduction in developed tension after 30 mins; format: functional; settings: Cavia porcellus, 0.5 h
Outline: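 Guinea pig left atria electrically driven at 1 Hz. EC50 taken from log concentration−response curves by Litchfield and Wilcoxon probit analysis, n = 6−7. Not calculated when the maximum effect was below 50%.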

Right cardiac atrium [4] = experiment: Negative chronotropic activity in potassium depolarized guinea pig right atrium assessed as reduction in atrial rate at 10^-4 M after 30 mins; format: functional, Cavia porcellus; set-up: scale not given: the % may be the effect or the level left
Aorta [5] = experiment: Vasorelaxant activity in potassium depolarized guinea pig aorta assessed as inhibition of calcium-induced contraction at 10^-4 M after 30 mins; format: functional, Cavia porcellus; set-up: scale not given: the % may be the effect or the level left
Outline: (§1)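 Guinea pig aortic strips depolarized with K+ (80 mM). Calcium-induced contraction measured; inhibition expressed as percent change from control, n = 3−5.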

[6] = Relaxant activity in potassium depolarized guinea pig ileum longitudinal smooth muscle assessed as inhibition of calcium-induced contraction at 10^-4 M after 30 mins; format: functional, Cavia porcellus; set-up: scale not given: the % may be the effect or the level left
[7] = Relaxant activity in potassium depolarized guinea pig ileum longitudinal smooth muscle assessed as inhibition of calcium-induced contraction after 30 mins; format: functional, tissue-based; settings: Cavia porcellus, 0.5 h
Cytochrome P450 2C19 = Cytochrome P450 2C19 (Homo sapiens, UniProt P33261); experiment: Inhibition of CYP2C19 in human liver microsomes using (S)-mephenytoin as substrate after 40 mins by LC-MS analysis
Cytochrome P450 2D6 = Cytochrome P450 2D6 (Homo sapiens, UniProt P10635); experiment: Inhibition of CYP2D6 in human liver microsomes using dextromethorphan as substrate after 10 mins by LC-MS analysis
Liver microsome = experiment: Stability in human liver microsomes at 1 uM after 2 to 60 mins by LC-MS analysis in absence of NADPH
Cytochrome P450 1A2 = biological target: T2, Cytochrome P450 1A2 (Homo sapiens, UniProt P05177); experiment: Inhibition of CYP1A2 in human liver microsomes using phenacetin as substrate after 30 mins by LC-MS analysis
T2 sequence (P05177 whole entry): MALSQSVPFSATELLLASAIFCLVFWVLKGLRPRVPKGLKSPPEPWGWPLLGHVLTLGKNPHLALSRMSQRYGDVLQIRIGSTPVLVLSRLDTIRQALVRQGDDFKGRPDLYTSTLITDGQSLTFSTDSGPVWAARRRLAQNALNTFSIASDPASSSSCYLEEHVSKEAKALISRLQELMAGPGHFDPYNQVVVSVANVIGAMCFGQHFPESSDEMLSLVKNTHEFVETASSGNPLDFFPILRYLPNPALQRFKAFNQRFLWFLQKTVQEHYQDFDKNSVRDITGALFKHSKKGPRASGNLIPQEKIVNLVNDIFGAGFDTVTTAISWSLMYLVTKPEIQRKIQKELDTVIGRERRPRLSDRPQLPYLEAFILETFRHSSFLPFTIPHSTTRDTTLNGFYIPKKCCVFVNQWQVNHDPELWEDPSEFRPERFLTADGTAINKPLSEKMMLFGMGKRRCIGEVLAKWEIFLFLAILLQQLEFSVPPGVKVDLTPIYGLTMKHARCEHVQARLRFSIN

Cytochrome P450 2C9 = Cytochrome P450 2C9 (Homo sapiens, UniProt P11712); experiment: Inhibition of CYP2C9 in human liver microsomes using tolbutamide as substrate after 20 mins by LC-MS analysis
Cytochrome P450 3A4 [8] = biological target: T1, Cytochrome P450 3A4; experiment: Inhibition of CYP3A4 in human liver microsomes using testosterone as substrate after 5 mins by LC-MS analysis
Left cardiac atrium [9] = experiment: Negative inotropic activity in potassium depolarized guinea pig left atrium assessed as reduction in developed tension at 50 uM after 30 mins; format: functional, Cavia porcellus; set-up: scale not given: the % may be the effect or the level left
Right cardiac atrium [10] = experiment: Negative chronotropic activity in potassium depolarized guinea pig right atrium assessed as reduction in atrial rate at 50 uM after 30 mins; format: functional, Cavia porcellus; set-up: scale not given: the % may be the effect or the level left
Aorta [11] = experiment: Vasorelaxant activity in potassium depolarized guinea pig aorta assessed as inhibition of calcium-induced contraction at 50 uM after 30 mins; format: functional, Cavia porcellus; set-up: scale not given: the % may be the effect or the level left; outline: as §1
[12] = Half life in human liver microsomes assessed as CYP-mediated compound degradation at 1 uM by LC-MS analysis
Left cardiac atrium [13] = experiment: Negative inotropic activity in potassium depolarized guinea pig left atrium assessed as reduction in developed tension at 10^-4 M after 30 mins; format: functional, Cavia porcellus; set-up: scale not given: the % may be the effect or the level left
in vitro = settings: human, liver microsomes
Left cardiac atrium [14] = experiment: Negative inotropic activity in potassium depolarized guinea pig left atrium assessed as reduction in developed tension at 10^-5 M after 30 mins; format: functional, Cavia porcellus; set-up: scale not given: the % may be the effect or the level left
Right cardiac atrium [15] = experiment: Negative chronotropic activity in potassium depolarized guinea pig right atrium assessed as reduction in atrial rate at 10^-6 M after 30 mins; format: functional, Cavia porcellus; set-up: scale not given: the % may be the effect or the level left
[16] = Relaxant activity in potassium depolarized guinea pig ileum longitudinal smooth muscle assessed as inhibition of calcium-induced contraction at 50 uM after 30 mins; format: functional, Cavia porcellus; set-up: scale not given: the % may be the effect or the level left
Right cardiac atrium [17] = experiment: Negative chronotropic activity in potassium depolarized guinea pig right atrium assessed as reduction in atrial rate at 10^-5 M after 30 mins; format: functional, Cavia porcellus; set-up: scale not given: the % may be the effect or the level left

T1 sequence (P08684 whole entry): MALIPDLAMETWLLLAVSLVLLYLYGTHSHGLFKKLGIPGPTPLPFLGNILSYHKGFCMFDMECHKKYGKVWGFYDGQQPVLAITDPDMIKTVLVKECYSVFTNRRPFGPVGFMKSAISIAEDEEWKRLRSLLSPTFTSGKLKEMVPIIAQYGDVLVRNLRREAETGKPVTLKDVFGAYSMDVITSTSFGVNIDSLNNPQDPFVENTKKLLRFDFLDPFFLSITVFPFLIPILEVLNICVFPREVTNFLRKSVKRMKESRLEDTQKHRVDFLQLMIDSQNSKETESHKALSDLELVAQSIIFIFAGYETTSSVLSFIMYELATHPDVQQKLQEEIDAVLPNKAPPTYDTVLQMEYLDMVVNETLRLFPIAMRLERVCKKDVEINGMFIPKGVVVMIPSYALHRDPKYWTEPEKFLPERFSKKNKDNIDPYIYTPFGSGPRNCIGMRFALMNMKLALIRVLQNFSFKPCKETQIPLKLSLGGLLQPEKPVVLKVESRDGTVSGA
Chain of Cytochrome P450 2C19 (P33261 whole entry): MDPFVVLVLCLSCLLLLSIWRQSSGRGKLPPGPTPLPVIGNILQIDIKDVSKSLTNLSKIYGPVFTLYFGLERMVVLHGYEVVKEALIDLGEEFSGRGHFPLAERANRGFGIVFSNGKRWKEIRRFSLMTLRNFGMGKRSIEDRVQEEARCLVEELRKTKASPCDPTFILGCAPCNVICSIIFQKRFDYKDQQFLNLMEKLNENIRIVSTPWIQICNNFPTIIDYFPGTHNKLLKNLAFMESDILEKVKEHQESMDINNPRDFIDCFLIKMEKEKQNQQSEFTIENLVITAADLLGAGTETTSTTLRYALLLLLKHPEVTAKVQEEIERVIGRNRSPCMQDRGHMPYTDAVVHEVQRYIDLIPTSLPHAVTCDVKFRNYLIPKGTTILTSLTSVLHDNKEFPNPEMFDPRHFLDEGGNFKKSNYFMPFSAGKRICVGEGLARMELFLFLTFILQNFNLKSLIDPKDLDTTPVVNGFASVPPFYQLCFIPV
Chain of Cytochrome P450 2C9 (P11712 whole entry): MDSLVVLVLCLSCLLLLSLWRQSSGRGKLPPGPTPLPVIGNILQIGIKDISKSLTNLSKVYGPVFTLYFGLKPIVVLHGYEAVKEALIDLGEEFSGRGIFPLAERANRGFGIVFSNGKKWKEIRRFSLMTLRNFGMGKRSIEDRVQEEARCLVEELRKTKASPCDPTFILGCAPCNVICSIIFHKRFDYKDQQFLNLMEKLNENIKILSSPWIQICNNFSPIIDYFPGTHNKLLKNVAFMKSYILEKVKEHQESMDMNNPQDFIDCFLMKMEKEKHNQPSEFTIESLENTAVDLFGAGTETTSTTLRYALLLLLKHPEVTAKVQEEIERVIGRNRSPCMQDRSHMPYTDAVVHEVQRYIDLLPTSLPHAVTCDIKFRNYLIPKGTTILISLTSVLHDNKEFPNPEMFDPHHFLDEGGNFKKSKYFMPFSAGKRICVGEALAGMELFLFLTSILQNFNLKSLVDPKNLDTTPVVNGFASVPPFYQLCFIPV
Chain of Cytochrome P450 2D6 (P10635 whole entry): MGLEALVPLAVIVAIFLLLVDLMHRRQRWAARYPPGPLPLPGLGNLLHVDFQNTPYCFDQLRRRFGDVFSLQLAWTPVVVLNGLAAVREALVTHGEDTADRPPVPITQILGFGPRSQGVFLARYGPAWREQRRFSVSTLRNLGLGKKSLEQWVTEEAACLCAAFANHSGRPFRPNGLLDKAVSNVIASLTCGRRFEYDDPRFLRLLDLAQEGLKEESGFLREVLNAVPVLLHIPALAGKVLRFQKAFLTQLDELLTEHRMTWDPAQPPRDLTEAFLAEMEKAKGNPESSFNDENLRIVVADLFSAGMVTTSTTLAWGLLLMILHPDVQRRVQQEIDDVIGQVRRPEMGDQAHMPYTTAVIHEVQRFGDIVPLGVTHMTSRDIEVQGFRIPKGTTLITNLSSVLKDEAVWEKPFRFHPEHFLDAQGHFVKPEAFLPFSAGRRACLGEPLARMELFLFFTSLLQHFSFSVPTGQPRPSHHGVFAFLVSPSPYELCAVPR

SMILES	pIC50 (Cytochrome P450 3A4 [1])	pEC50 (Left cardiac atrium [3])	Activity (Right cardiac atrium [4])	Activity (Aorta [5])	pIC50 (Cytochrome P450 2C19)	pIC50 (Cytochrome P450 2D6)	Stability (Liver microsome)	pIC50 (Cytochrome P450 1A2)	pIC50 (Cytochrome P450 2C9)	pIC50 (Cytochrome P450 3A4 [8])	Activity (Left cardiac atrium [9])	further results
CC1=CSC(OCC(F)(F)F)(c2ccccc2)c2noc(=O)n21 (stereo not given)	< 4.70	6.85	6%	28%	5.62	4.78	Stable	< 4.70	4.74	< 4.70		Activity (Left cardiac atrium [2]): 79%; Activity [6]: 95%; pIC50 [7]: 5.01
COc1cccc(C2(O)SC=C(C)n3c2noc3=O)c1 (stereo not given)		6.31									86%	Activity (Right cardiac atrium [10]): 16%; Activity (Aorta [11]): 10%
COc1ccc(C2(OCC(F)(F)F)Sc3ccccc3-n3c2noc3=O)cc1 (stereo not given)	< 4.70	7.02	19%	6%	4.77	< 4.70	Stable	< 4.70	< 4.70	< 4.70		half-life at 1 µM [12]: 23 min; Activity (Left cardiac atrium [13]): 82%; Activity [6]: 66%; pIC50 [7]: 4.99; microsomal CLint at 1 µM (in vitro): 76 µL/min/mg
COc1ccc(C2(OC(C)C)SC=C(C)n3c2noc3=O)cc1 (stereo not given)		6.37		11%								Activity (Left cardiac atrium [14]): 69%; Activity (Right cardiac atrium [10]): 14%
O=c1onc2n1-c1ccccc1SC2(OCC(F)(F)F)c1ccc(Br)cc1 (stereo not given)	< 4.70				4.97	< 4.70	Stable	< 4.70	< 4.70	< 4.70		
CCOC1(c2ccc(OC)cc2)Sc2ccccc2-n2c1noc2=O (stereo not given)	< 4.70	6.64	19%	11%	5.44	< 4.70	Stable	< 4.70	4.93	< 4.70		half-life at 1 µM [12]: 13 min; Activity (Left cardiac atrium [14]): 73%; microsomal CLint at 1 µM (in vitro): 135 µL/min/mg
CC1=CSC(OCC2CCCCC2)(c2ccccc2)c2noc(=O)n21 (stereo not given)		6.06	2%	14%								Activity (Left cardiac atrium [13]): 56%
CC(C)OC1(c2ccccc2)Sc2ccccc2-n2c1noc2=O (stereo not given)		6.39	13%	7%							69%	
COc1ccccc1C1(OCC2CCCCC2)SC=C(C)n2c1noc2=O (stereo not given)		6.32		17%							89%	Activity (Right cardiac atrium [10]): 22%
CCOC1(c2ccccc2)SC=C(C)n2c1noc2=O (stereo not given)	< 4.70	6.66		32%	5.32	4.77	Stable	< 4.70	< 4.70	4.72		half-life at 1 µM [12]: 20 min; Activity (Left cardiac atrium [14]): 86%; Activity (Right cardiac atrium [15]): 11%; Activity [16]: 89%; pIC50 [7]: 4.93; microsomal CLint at 1 µM (in vitro): 86 µL/min/mg
CC1=CSC(OCC(F)(F)F)(c2ccc(Br)cc2)c2noc(=O)n21 (stereo not given)	< 4.70				6.00	5.15	Stable	5.30	5.18	< 4.70		half-life at 1 µM [12]: > 250 min; microsomal CLint at 1 µM (in vitro): < 7 µL/min/mg
O=c1onc2n1-c1ccccc1SC2(OCC1CCCCC1)c1ccccc1 (stereo not given)		6.55	6%	3%							86%	
CCOC1(c2ccccc2)Sc2ccccc2-n2c1noc2=O (stereo not given)		6.68		14%	5.21	< 4.70	Stable	< 4.70	4.72	< 4.70		Activity (Left cardiac atrium [14]): 88%; Activity (Right cardiac atrium [10]): 7%
COc1ccccc1C1(O)SC=C(C)n2c1noc2=O (stereo not given)		6.03		25%							94%	Activity (Right cardiac atrium [17]): 11%
